b-catenin transl – modulators of beta-catenin nuclear translocation, primary screen, imaging, HeLa cells, immunofluorescence, high-content; nuclear translocation activity, % at 5 µM; actives 0.3% (n = 190,000); AID 1665, 2009;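 active means nuclear translocation activity above 50% at 5 µM, with a well cell count of 50 or more; inconclusive means wells under 50 cells across six images, flagged as toxic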;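 further: per-cell ratio of nuclear to cytoplasmic median beta-catenin stain intensity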
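Read-out: Nuclear/cytoplasmic beta-catenin signal ratio, % activation | Assay system: Human HeLa cell line | Times: 24 h compound exposure at 37°C, 5% CO2 | Signal: Fluorescence imaging of beta-catenin antibody stain plus DAPI | Dosing: 5 µM primary, 0.02–20 µM confirmation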
MT stabilizer – microtubule stabilizers in HeLa cells, primary screen, imaging, high-content imaging; HeLa tubulin immunostaining HCS, 24 h; share of cells brighter than vehicle mean+2SD; % tubulin-high responders, % at 10 µM; actives 0.83% (n = 200,000); AID 2205, 2009;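 active means plate Z-score above 3 for both tubulin-high and condensed-nucleus cell shares, with cell loss under 80%, at 10 µM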;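 further: anti alpha tubulin signal scored within the nucleus-defined area of each cell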
Ins promoter up – insulin promoter activators in MIN6 cells, imaging, high-content screening, mouse beta cells; MIN6 insulin promoter-GFP reporter; active compounds read high; actives 0.3% (n = 190,000); z-score at 5 µM; AID 1625, 2009;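 active means z-score above 3 at 5 µM with at least 500 cells counted in the well; inconclusive means wells under 500 cells, flagged as cytotoxic or low count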
HSV replic up – enhancers of HSV replication in host cells, fold increase, host cell viability | HSV replication augmentation in cells | maximum fold increase | actives 0.005% (n = 220,000) | AID 1956, 2009; in the data active means maximum fold increase above about 1.5; inconclusive means no clear call, values can overlap the other calls; tested in PC3 cells
Furin inhibitor – human furin inhibitors, primary screen, biochemical, fluorescence intensity. P09958. purified furin, fluorogenic substrate cleavage. inhibition, % at 20 µM or 30 µM. actives 0.061% (n = 220,000). AID 463115, 2010; in the data active means inhibition above about 25%
Target sequence (P09958 108-714 limits assumed): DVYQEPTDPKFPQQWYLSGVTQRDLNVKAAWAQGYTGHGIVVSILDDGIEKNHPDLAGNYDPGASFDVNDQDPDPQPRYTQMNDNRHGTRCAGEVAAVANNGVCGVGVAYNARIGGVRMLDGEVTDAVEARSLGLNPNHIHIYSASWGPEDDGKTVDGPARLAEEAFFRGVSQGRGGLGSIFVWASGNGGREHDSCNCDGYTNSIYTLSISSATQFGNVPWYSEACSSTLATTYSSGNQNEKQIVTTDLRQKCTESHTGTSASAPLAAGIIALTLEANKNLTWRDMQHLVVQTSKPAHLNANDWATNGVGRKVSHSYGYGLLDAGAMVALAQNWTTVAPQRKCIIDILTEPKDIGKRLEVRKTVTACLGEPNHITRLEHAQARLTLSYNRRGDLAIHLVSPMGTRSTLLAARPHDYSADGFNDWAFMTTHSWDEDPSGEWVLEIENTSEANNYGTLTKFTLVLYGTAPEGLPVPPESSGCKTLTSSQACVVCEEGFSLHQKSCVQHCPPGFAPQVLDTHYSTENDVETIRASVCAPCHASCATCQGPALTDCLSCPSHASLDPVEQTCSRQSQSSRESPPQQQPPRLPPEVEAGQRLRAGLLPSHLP
Autophagy HCS – autophagy modulators in MEF cells, primary screen, imaging, high-content, MEF GFP-LC3; MEF GFP-LC3 puncta imaging; test concentration mostly 10 µM; calls only at 10 µM (by protocol); actives 0.98% (n = 190,000);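 active means percentage of spot-positive cells more than 3 SD above its plate mean, without a fluorescence outlier flag or 80% toxicity; inconclusive means no clear call, values can overlap the other calls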
Large screens that a line does not name were inactive. Most compounds without a hit are left out; they make up all but 1.9% or so of the library.

C=C(C)COc1ccc(-c2[nH]ncc2Oc2ccccc2OC)c(O)c1	none
COc1cccc(-c2nn3c(-c4cccc(C)c4)nnc3s2)c1	none
O=C(NCc1ccco1)C1CC(c2cc(C(F)(F)F)cc(C(F)(F)F)c2)=NO1 (centres undefined)	b-catenin transl 92 (no result: MT stabilizer, Autophagy HCS)
O=C1C=C(c2ccc(Cl)cc2)OC2(CCCC2)O1	Furin inhibitor 29
COc1ccc(N2C(=O)CC(NCc3ccc(F)cc3)C2=O)cc1 (centres undefined)	Autophagy HCS active (no result: Ins promoter up)
COc1ccc(-c2n(CC(=O)OC3CC(C)CCC3C(C)C)c3ccccc3[n+]2C)cc1 (centres undefined)	Autophagy HCS active (no result: Ins promoter up)
COc1cc2c(cc1OC)C(C(=O)Nc1cc(OC)c(OC)c(OC)c1)C(c1cccnc1)N(C)C2=O (centres undefined)	none
Cc1ccc(NS(=O)(=O)c2cc(-c3n[nH]c(=O)c4ccccc34)ccc2C)cc1	none
COc1cc2c(cc1OC)C(c1cccs1)N(C(=O)c1cccnc1)CC2 (centres undefined)	b-catenin transl 53, MT stabilizer 17
CC[n+]1ccc(C(=O)NCc2ccccc2)cc1	none
CCC(=O)Nc1ccc2c(c1)ncn2-c1ccccc1	Ins promoter up 5
Oc1ccccc1C(=S)N1CCN(c2cccc(Cl)c2)CC1	none (no result: Ins promoter up)
CC(C)c1ccc(C2C(C#N)=C(N)N3C(=C2C#N)Sc2ccccc23)cc1 (centres undefined)	Autophagy HCS active
COC(=O)c1[nH]c2c(c1C)C(=O)CC(c1cc(OC)ccc1OC)C2 (centres undefined)	MT stabilizer 27 (no result: Autophagy HCS)
CC(=O)N1CCc2cc(S(=O)(=O)N3c4ccccc4CC3C)ccc21 (centres undefined)	Autophagy HCS active
O=C(c1ccc(S(=O)(=O)c2cccc(Cl)c2)c([N+](=O)[O-])c1)N1CCN(c2ccccn2)CC1	none
Clc1ccccc1C1=CC(c2ccco2)n2nnnc2N1 (centres undefined)	none
CCCCN1C(=O)/C(=C/C=C2\N(C)c3ccccc3C2(C)C)SC1=S	Autophagy HCS active (no result: Ins promoter up, HSV replic up)
O=C1c2ccccc2S(=O)(=O)c2cc(C(=O)N3CCC(C(=O)N4CCCCC4)CC3)ccc21	none (no result: b-catenin transl, MT stabilizer, Ins promoter up, Furin inhibitor, Autophagy HCS)
COCCn1nnnc1C(C(C)C)N(Cc1ccccc1)Cc1cc2cc(OC)ccc2[nH]c1=O (centres undefined)	none
Cc1ccc(-n2nnnc2SCC(=O)c2cc(C)n(-c3cc(C)on3)c2C)cc1	MT stabilizer 7.5
COc1ccccc1NC(=O)/C=C1\NC(=O)CS1	none
O=[N+]([O-])c1cccc(-c2ccc(/C=N/NC(=S)Nc3ccccc3)o2)c1	HSV replic up inconclusive, Autophagy HCS active
CCCC(=O)Nc1nc2ccc(S(=O)(=O)N3CCCCC3)cc2s1	none
CCOC(=O)/C(=C\C=C1/Sc2cc(OCC)c(OCC)cc2N1CC)C(C)=O	Autophagy HCS active (no result: Ins promoter up, HSV replic up)
COc1ccc(-n2cnc3cc(NC(=O)c4ccco4)ccc32)cc1	none (no result: b-catenin transl, Ins promoter up)
N#Cc1cc(-c2ccccc2)nc(N2CCNCC2)n1	none (no result: MT stabilizer, Autophagy HCS)
CCN(CC)S(=O)(=O)c1ccc2c3c(cccc13)C(=O)N2	Autophagy HCS active
CCC(C)NC(=O)CSc1nc2n[nH]c(C)c2c(=N)n1-c1ccc(OC)cc1 (centres undefined)	none
CN(C)/C=C/C(=O)c1cc(F)cc(C(F)(F)F)c1	none
Cc1cccc(N2CCN(C(=O)c3ccccn3)CC2C)c1 (centres undefined)	none
Cc1c(C(=O)NCC2COc3ccccc3O2)oc2ccc(S(=O)(=O)N3CCOCC3)cc12 (centres undefined)	none (no result: HSV replic up)
CN(C)c1ccc(/C=C/C(=O)c2cccc(Br)c2)cc1	MT stabilizer 14, Autophagy HCS active (no result: HSV replic up)
Cc1cc(-c2ccccc2)n(-c2cc(N/N=C/c3ccccc3O)ncn2)n1	b-catenin transl 128
Cn1cc(C[C@H](NC(=O)OC(C)(C)C)C(=O)N[C@H](CO)Cc2ccccc2)c2ccccc21	none (no result: b-catenin transl, MT stabilizer, Ins promoter up, Furin inhibitor, Autophagy HCS)
CCCCn1c(=N)n(CC(=O)c2ccc([N+](=O)[O-])cc2)c2ccccc21	Autophagy HCS active
CC(C)CN=C(NS(=O)(=O)c1ccccc1)C(Cl)(Cl)Cl	b-catenin transl 52, Ins promoter up inconclusive
COCC(=O)Nc1ccccc1-c1ccccc1	none
CCOC(=O)COc1cccc2c(=O)n(CC(=O)NCc3ccc(F)cc3)ccc12	b-catenin transl 74 (no result: MT stabilizer, Autophagy HCS)
COc1ccccc1Nc1nc2c(s1)CCC2	none
COC(=O)C(C)(C(=O)OC)c1ccc(C(F)(F)F)cc1[N+](=O)[O-]	none
O=C(NCc1ccccc1)C1COc2ccccc2O1 (centres undefined)	Furin inhibitor 30
CCN1/C(=C/C(C)=O)Sc2ccc(OC)cc21	none
COc1cc(C2Nc3ccc4ncccc4c3C3=C2C(=O)CC(C)(C)C3)cc(OC)c1O (centres undefined)	none
O=C(NCc1cn2ccccc2n1)c1ccco1	Ins promoter up 3.7
COc1ccc(N2C(=O)CC(NCc3ccncc3)C2=O)cc1 (centres undefined)	none
COc1cc(-c2nn3c(-c4ccccc4)nnc3s2)cc(OC)c1OC	Autophagy HCS active
CN(C)C(=S)NC(=O)C12CC3(C)CC(C)(CC(C)(C3)C1)C2	none (no result: MT stabilizer, Autophagy HCS)
CC(OC(=O)c1oc2ccccc2c1CSC1CCCCC1)C(=O)NC(N)=O (centres undefined)	none (no result: Ins promoter up)
COc1cccc(NC(=O)CCc2nc(-c3ccccc3F)no2)c1	none
CCc1ccc(C(=O)/C=C/NCc2ccc(F)cc2)cc1	HSV replic up 1.5
O=C(Nc1ccc2c(c1)CCC2)c1cnn2c1NC(c1ccco1)CC2C(F)(F)F (centres undefined)	Autophagy HCS active
Cc1ccc(-c2nc(NCC3CCCO3)sc2C)cc1 (centres undefined)	none
O=C(Cn1cnc2c(nnn2-c2cccc(Cl)c2)c1=O)NCc1ccccc1	none (no result: HSV replic up)
Cc1cc(=O)oc2cc(OCc3ccc(C(=O)OCC(=O)Nc4ccc(N(C)C)cc4)cc3)ccc12	none
CCN1CCN(c2cc(C)c3cc(NC(=O)c4ccc(OC)c(OC)c4)ccc3n2)CC1	Autophagy HCS active (no result: b-catenin transl)
Cc1c(CN2CCC(CO)(CCOc3ccccc3)CC2)[nH]c2c(Cl)cccc12	MT stabilizer 29
CC1(C)Cc2c(c(-c3ccccc3)[nH]c(=O)c2C#N)CO1	Ins promoter up 3.4
CCC(C)n1c(=S)[nH]c2ccccc2c1=O (centres undefined)	none
Nc1c(C(=O)NC23CC4CC(CC(C4)C2)C3)sc2nc3c(c(C(F)(F)F)c12)CCC3	Autophagy HCS active
O=C(NCc1cccs1)c1ccc(Cl)c(S(=O)(=O)N2CCCC2)c1	none
Cc1nnc(SCC(=O)N(C)C2CCS(=O)(=O)C2)n1Cc1ccccc1 (centres undefined)	none

From PubChem
